Test results from ChEMBL document CHEMBL4371041, “Synthesis and evaluation of thieno[3,2-d]pyrimidine derivatives as novel FMS inhibitors” (Bioorg Med Chem Lett, 2019).

Key:
[1] = target: Macrophage colony-stimulating factor 1 receptor (Homo sapiens, UniProt P07333); test: […] at recombinant human N-terminal His6-tagged FMS (538 to end residues) expressed in baculovirus infected Sf21 insect cells using IGF-R1tide as substrate in presence of [gamma-33P]-ATP or [gamma-32P]-ATP
[2] = tested on: NFS-60; test: Growth inhibition of mouse NFS60 cells after 72 hrs by CellTiter96 AQueous one solution cell proliferation assay; format: functional; conditions: NFS-60, 72 h
[3] = Volume of distribution in CD-1 mouse at 3 mg/kg, iv; format: ADME, organism-based; conditions: in vivo
[4] = Clearance in CD-1 mouse at 3 mg/kg, iv; format: ADME, organism-based; conditions: in vivo
[5] = Cmax in CD-1 mouse at 10 mg/kg, po; format: ADME, organism-based; design: dose 10 mg/kg, route oral; conditions: in vivo
[6] = AUC (0 to 7 hrs) in CD-1 mouse at 10 mg/kg, po; format: ADME, organism-based; design: time < 7 hr, dose 10 mg/kg, route oral; conditions: in vivo
[7] = Stability in human hepatocytes assessed as parent compound remaining measured after 60 mins; format: ADME, cell-based, Hepatocyte; conditions: read-out: Stability
[8] = target: Cytochrome P450 2C9 (Homo sapiens, UniProt P11712); test: Inhibition of CYP2C9 in human liver microsomes by LC-MS/MS analysis; format: ADME
Outline: (§1)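 Reversible CYP inhibition measured in human liver microsomes; metabolite formation quantified by LC/MS/MS.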

[9] = target: Cytochrome P450 2C19 (Homo sapiens, UniProt P33261); test: Inhibition of CYP2C19 in human liver microsomes by LC-MS/MS analysis; format: ADME; outline: as §1
[10] = target: Cytochrome P450 2D6 (Homo sapiens, UniProt P10635); test: Inhibition of CYP2D6 in human liver microsomes by LC-MS/MS analysis; format: ADME; outline: as §1
[11] = target: Cytochrome P450 3A4 (Homo sapiens, UniProt P08684); test: Inhibition of CYP3A4 in human liver microsomes by LC-MS/MS analysis; format: ADME; outline: as §1
[12] = Volume of distribution in CD-1 mouse at 10 mg/kg, po; format: ADME, organism-based; conditions: in vivo
[13] = tested on: MDA-MB-231; test: Antiinvasive activity against human MDA-MB-231 cells at 1 uM after 72 hrs by luciferase reporter-based matrigel-coated transwell assay relative to control; format: functional
Outline: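 Invasion of luciferase-expressing MDA-MB-231 cells assessed in a system including RAW264.7 mouse macrophages, across a dose range including 1 μM; invasion read by luciferase signal relative to untreated control.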

[14] = tested on: MDA-MB-231; test: Growth inhibition of human MDA-MB-231 cells at 5 uM after 24 hrs by MTS assay relative to control; format: functional; conditions: MDA-MB-231, 24 h, read-out: GI
[15] = target: Discoidin domain-containing receptor 2 (Homo sapiens, UniProt Q16832); test: Inhibition of recombinant human N-terminal His6-tagged DDR2 (467 to end residues) expressed in baculovirus infected Sf21 insect cells using Axltide as substrate in presence of [gamma-33P]-ATP or [gamma-32P]-ATP
Outline: (§2)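 Kinase panel of twenty-eight enzymes; IC50 values determined with ATP at the respective Km of each kinase.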

[16] = target: Fibroblast growth factor receptor 1 (Homo sapiens, UniProt P11362); test: Inhibition of recombinant human N-terminal GST-tagged FGFR1 (456 to 765 residues) expressed in baculovirus infected Sf21 insect cells using IGF-IRtide (12-527) as substrate in presence of [gamma-33P]-ATP or [gamma-32P]-ATP; outline: as §2
[17] = target: Maternal embryonic leucine zipper kinase (Homo sapiens, UniProt Q14680); test: Inhibition of recombinant human N-terminal GST-tagged MELK (1 to 340 residues) expressed in baculovirus infected Sf21 insect cells using KKLNRTLSFAEPG as substrate in presence of [gamma-33P]-ATP or [gamma-32P]-ATP; outline: as §2
[18] = target: T1, Angiopoietin-1 receptor (Homo sapiens, UniProt Q02763); test: Inhibition of recombinant human N-terminal His6-tagged Tie2 (771 to end residues) expressed in baculovirus infected Sf21 insect cells using Poly (Glu4-Tyr) (4:1) as substrate in presence of [gamma-33P]-ATP or [gamma-32P]-ATP
[19] = target: Ephrin type-A receptor 5 (Homo sapiens) (UniProt P54756); test: Inhibition of recombinant human N-terminal His6-tagged EphA5 (655 to 956 residues) expressed in baculovirus infected Sf21 insect cells at 1 uM using Axltide as substrate in presence of [gamma-33P]-ATP or [gamma-32P]-ATP relative to control
[20] = target: Insulin-like growth factor 1 receptor (Homo sapiens) (UniProt P08069); test: Inhibition of Mg/ATP-autoactivated recombinant human N-terminal His6-tagged IGFR1 (959 to end residues) expressed in baculovirus infected Sf21 insect cells at 1 uM in presence of [gamma-33P]-ATP or [gamma-32P]-ATP relative to control
[21] = target: Tyrosine-protein kinase Lck (Homo sapiens) (UniProt P06239); test: Inhibition of recombinant human full-length N-terminal His6-tagged LCK expressed in baculovirus infected Sf21 insect cells at 1 uM in presence of [gamma-33P]-ATP or [gamma-32P]-ATP relative to control
[22] = target: Hepatocyte growth factor receptor (Homo sapiens) (UniProt P08581); test: Inhibition of recombinant human N-terminal His6-tagged Met (974 to end residues) expressed in baculovirus infected Sf21 insect cells at 1 uM using KKKSPGEYVNIEFG as substrate in presence of [gamma-33P]-ATP or [gamma-32P]-ATP relative to control
[23] = target: Proto-oncogene tyrosine-protein kinase receptor Ret (Homo sapiens) (UniProt P07949); test: Inhibition of recombinant human N-terminal GST-tagged Ret (658 to end residues) expressed in baculovirus infected Sf21 insect cells at 1 uM using IFG-1Rtide as substrate in presence of [gamma-33P]-ATP or [gamma-32P]-ATP relative to control
[24] = target: Discoidin domain-containing receptor 2 (Homo sapiens) (UniProt Q16832); test: Inhibition of recombinant human N-terminal His6-tagged DDR2 (467 to end residues) expressed in baculovirus infected Sf21 insect cells at 1 uM using Axltide as substrate in presence of [gamma-33P]-ATP or [gamma-32P]-ATP relative to control
[25] = tested on: RAF proto-oncogene serine/threonine-protein kinase (Homo sapiens), P04049 [Y340D,Y341D]; test: Inhibition of recombinant human N-terminal GST-tagged c-RAF Y340D/Y341D double mutant (306 to 648 residues) expressed in baculovirus infected Sf21 insect cells at 1 uM using MEK1(K97R) as substrate in presence of [gamma-33P]-ATP or [gamma-32P]-ATP relative to control
[26] = target: T1, Angiopoietin-1 receptor; test: Inhibition of recombinant human N-terminal His6-tagged Tie2 (771 to end residues) expressed in baculovirus infected Sf21 insect cells at 1 uM using Poly (Glu4-Tyr) (4:1) as substrate in presence of [gamma-33P]-ATP or [gamma-32P]-ATP relative to control

T1 sequence (Q02763 whole entry, the tested form may be a part): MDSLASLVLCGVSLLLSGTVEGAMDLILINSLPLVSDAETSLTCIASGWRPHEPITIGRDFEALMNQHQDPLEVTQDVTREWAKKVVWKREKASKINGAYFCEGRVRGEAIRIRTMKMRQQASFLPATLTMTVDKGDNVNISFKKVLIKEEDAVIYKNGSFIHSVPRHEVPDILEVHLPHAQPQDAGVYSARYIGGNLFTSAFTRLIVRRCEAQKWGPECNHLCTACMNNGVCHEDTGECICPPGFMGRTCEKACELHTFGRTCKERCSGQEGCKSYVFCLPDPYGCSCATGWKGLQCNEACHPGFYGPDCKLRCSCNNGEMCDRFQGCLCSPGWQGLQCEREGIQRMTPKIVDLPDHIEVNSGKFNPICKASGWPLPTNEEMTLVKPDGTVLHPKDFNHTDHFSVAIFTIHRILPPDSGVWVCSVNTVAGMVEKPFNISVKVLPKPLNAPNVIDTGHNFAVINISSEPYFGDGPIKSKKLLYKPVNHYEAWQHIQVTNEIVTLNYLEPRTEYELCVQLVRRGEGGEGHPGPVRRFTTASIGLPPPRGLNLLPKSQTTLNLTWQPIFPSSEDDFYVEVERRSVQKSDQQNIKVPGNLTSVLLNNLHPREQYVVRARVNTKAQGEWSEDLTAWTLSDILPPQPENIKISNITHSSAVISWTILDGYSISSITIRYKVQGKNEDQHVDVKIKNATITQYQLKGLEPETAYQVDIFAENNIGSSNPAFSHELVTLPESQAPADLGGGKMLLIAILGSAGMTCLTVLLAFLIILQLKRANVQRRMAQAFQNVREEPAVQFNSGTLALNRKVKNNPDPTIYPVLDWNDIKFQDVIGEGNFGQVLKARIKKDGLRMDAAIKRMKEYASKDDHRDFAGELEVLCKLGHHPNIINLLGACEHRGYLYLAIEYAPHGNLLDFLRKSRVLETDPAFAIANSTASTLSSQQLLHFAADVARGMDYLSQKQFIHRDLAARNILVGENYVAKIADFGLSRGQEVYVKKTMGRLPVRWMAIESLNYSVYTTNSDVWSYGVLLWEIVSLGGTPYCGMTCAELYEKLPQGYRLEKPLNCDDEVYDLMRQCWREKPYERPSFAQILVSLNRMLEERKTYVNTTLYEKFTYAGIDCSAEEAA
Cytochrome P450 2C9, sequence (P11712 whole entry): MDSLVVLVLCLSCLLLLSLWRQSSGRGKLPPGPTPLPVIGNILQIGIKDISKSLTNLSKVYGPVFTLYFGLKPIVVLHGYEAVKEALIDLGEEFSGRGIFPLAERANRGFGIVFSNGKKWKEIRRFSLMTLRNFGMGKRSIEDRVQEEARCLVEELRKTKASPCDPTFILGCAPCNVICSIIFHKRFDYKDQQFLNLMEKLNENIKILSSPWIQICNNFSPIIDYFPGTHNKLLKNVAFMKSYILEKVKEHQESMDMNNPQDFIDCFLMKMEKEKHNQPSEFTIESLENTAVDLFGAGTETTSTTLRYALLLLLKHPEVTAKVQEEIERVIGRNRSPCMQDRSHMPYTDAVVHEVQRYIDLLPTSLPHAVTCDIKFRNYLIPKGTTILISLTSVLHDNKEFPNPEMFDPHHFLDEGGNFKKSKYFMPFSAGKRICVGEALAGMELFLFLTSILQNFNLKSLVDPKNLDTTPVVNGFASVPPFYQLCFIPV
Cytochrome P450 2D6, sequence (P10635 whole entry): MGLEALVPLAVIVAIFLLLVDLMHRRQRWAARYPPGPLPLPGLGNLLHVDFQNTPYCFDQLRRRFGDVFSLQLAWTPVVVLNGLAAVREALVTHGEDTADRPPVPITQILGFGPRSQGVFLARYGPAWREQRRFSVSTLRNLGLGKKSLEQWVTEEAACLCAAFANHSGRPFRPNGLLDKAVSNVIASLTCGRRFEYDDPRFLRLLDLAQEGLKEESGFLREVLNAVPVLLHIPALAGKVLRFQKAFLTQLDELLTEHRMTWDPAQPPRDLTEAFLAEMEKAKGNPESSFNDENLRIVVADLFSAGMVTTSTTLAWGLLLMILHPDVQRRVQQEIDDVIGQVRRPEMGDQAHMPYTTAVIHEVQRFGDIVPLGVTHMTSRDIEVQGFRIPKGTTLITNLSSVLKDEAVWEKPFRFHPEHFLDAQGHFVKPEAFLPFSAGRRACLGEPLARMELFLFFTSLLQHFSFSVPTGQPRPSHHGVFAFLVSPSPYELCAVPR
Tyrosine-protein kinase Lck (Homo sapiens), sequence (P06239 2-509 limits assumed): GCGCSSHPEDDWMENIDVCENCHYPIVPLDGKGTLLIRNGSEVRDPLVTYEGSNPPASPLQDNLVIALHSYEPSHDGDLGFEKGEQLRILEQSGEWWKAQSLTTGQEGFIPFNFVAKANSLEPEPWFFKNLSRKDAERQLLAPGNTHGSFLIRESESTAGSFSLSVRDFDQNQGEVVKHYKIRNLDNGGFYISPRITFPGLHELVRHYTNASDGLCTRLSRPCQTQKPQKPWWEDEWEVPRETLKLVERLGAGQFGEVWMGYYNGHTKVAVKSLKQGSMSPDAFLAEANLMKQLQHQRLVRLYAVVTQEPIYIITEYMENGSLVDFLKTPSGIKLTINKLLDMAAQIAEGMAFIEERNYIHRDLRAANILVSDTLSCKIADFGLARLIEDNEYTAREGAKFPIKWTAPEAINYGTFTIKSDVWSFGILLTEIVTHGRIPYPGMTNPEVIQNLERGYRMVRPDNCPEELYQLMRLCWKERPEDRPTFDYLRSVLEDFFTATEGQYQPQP
Macrophage colony-stimulating factor 1 receptor, sequence (P07333 whole entry): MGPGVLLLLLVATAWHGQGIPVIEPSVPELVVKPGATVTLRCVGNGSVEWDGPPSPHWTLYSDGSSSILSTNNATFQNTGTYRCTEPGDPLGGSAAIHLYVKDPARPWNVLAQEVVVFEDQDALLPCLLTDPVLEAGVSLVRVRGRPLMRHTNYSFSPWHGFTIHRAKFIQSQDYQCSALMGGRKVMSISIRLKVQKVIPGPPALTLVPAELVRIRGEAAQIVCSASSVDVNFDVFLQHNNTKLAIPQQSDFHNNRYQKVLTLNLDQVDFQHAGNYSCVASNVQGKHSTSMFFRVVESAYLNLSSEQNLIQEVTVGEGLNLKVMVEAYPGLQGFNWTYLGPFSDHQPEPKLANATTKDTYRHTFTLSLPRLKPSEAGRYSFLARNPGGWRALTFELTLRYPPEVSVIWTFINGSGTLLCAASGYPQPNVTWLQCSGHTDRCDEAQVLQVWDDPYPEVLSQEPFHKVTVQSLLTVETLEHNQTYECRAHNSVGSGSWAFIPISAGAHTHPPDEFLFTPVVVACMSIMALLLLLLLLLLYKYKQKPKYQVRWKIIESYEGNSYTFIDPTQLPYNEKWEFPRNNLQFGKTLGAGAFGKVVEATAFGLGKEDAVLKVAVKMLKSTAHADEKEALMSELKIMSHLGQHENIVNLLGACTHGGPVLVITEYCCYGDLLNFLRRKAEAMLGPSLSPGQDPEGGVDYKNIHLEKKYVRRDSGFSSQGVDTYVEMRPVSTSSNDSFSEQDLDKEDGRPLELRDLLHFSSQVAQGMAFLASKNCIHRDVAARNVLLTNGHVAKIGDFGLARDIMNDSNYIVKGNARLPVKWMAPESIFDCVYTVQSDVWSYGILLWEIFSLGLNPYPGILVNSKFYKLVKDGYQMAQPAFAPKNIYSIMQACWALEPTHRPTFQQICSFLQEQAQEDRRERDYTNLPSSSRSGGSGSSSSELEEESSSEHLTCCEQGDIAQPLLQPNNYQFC
Cytochrome P450 3A4, sequence (P08684 whole entry): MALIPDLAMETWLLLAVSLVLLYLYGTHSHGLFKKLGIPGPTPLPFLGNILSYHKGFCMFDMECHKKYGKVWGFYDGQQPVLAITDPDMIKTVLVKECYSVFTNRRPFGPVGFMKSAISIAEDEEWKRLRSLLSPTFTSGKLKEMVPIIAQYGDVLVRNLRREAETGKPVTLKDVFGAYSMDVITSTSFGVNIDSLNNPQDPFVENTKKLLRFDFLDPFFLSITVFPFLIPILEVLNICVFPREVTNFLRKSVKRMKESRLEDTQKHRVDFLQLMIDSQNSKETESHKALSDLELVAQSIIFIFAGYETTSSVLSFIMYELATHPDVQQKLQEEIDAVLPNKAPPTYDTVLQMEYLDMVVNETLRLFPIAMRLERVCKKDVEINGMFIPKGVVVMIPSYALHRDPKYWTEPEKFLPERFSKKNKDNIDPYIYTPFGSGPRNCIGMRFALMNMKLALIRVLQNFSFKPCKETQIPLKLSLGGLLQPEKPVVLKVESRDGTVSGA
Fibroblast growth factor receptor 1, sequence (P11362 whole entry, the tested form may be a part): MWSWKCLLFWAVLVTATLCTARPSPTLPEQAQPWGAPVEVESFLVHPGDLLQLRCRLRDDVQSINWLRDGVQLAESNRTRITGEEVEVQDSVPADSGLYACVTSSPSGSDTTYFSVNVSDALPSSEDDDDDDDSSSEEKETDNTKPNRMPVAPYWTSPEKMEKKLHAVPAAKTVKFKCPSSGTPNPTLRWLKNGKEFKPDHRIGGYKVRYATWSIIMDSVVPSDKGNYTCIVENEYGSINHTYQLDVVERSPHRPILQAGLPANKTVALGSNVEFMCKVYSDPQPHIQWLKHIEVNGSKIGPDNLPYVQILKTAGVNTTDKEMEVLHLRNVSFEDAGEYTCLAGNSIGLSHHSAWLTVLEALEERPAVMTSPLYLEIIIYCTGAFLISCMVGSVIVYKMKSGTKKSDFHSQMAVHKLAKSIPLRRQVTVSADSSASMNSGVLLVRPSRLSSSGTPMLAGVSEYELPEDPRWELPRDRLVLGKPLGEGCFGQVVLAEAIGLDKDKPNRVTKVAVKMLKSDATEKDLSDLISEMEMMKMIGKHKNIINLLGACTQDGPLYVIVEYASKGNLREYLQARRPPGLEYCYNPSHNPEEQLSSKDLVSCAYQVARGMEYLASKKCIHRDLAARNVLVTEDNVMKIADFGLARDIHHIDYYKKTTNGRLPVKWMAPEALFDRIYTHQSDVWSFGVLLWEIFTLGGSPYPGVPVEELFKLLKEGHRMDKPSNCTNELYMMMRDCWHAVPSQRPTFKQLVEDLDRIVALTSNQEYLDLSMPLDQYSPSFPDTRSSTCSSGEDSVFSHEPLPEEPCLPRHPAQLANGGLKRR

Cc1cccc(Cn2nc(C)c3c(NC(=O)c4csc5c(N)ncnc45)cccc32)n1
IC50 [1]: 2 nM
GI50 [2]: 80 nM
Vd [3]: 2 L/kg
clearance [4]: 15 mL/min/kg
Cmax [5]: 900 ng/mL
AUC(0-t) at 7 h [6]: 4040 ng·h/mL
remaining at 1 h [7]: 87%
IC50 [8]: > 20000 nM
IC50 [9]: > 20000 nM
IC50 [10]: > 20000 nM
IC50 [11]: > 20000 nM
Vd [12]: 7.5 L/kg
Activity [13]: 67%
inhibition of growth at 5 µM [14]: 20%
IC50 [15]: 64 nM
IC50 [16]: 145 nM
IC50 [17]: 258 nM
IC50 [18]: 208 nM
inhibition [19]: -9%
inhibition [20]: 56%
inhibition [21]: 20%
inhibition [22]: -9%
inhibition [23]: -2%
inhibition [24]: > 60%
inhibition [25]: > 60%
inhibition [26]: > 60%
